Most compounds without a hit are left out; they make up all but 10% or so of the library.
PMI act satM6P: PMI (human) activation, high substrate; coupled PMI enzyme assay, resazurin fluorescence, 20 min; hits give high values; 1 = untreated enzyme, 0 = substrate-free blank; activation factor at 20 µM; 0.34% of 190,000 active;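 active means activation factor of 2 or more at 20 µM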
Target sequence (P34949 whole entry, looked up): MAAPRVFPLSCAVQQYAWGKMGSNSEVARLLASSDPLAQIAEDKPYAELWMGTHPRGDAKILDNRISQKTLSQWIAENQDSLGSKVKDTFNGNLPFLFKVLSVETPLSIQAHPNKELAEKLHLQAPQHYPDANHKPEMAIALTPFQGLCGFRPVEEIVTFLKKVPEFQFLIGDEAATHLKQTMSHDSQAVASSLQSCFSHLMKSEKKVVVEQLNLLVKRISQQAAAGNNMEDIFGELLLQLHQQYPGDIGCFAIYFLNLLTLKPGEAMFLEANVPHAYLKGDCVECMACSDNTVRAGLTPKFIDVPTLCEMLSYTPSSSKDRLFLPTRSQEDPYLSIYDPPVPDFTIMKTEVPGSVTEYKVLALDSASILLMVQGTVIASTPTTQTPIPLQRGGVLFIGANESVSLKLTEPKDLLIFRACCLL
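Test system: human phosphomannose isomerase with PGI, G6PDH, diaphorase coupling enzymes / Doses: 20 µM compound, 1% DMSO / Times: enzyme reaction with compound 20 min at room temperature / Measured by: Diaphorase-driven resazurin-to-resorufin fluorescence, excitation 544, emission 590 nm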
PMI act: activators of human phosphomannose isomerase; P34949; purified human PMI, coupled resazurin fluorescence, 20 min; hits give high values; 1 = vehicle control, 0 substrate-free wells; activation factor at 20 µM; 0.005% of 190,000 active; AID 1214;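 active means activation factor of 2 or more at 20 µM, relative to plate controls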
WT yeast gro inh: growth inhibition of WT yeast, mitochondrial fusion screen | mitochondrial fusion phenotypic screen, WT strain | inhibition, % at 10 µM | 2.1% of 190,000 active; in the data active means inhibition above about 58%; tested in S. cerevisiae
L major viab: Leishmania major promastigote growth inhibition | inhibition, % at 10 µM | AID 1063 | 9% of 200,000 active | Leishmania major promastigotes, resazurin fluorescence viability; in the data active means inhibition above about 50%;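 further: promastigotes grown with compound for 44 hours at 28 °C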
Diaphorase act: diaphorase activation or chemical reduction counter-screen | 0.005% of 190,000 active | activation factor at 20 µM | Diaphorase/resazurin coupled assay, resorufin fluorescence, 16 min; hits give high values; 1 = vehicle wells, 0 = NADH-free wells;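 active means diaphorase activity raised at least twofold by the compound at 20 µM; inactive means activation factor below 2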
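Test system: Clostridium kluyveri diaphorase, purified enzyme; input: enzyme 0.07 U/mL final; buffer or medium: 50 mM HEPES pH 7.4 with 4.542 mM MgCl2, 0.005% Tween 20; also added: 0.114 mM NADH and 0.1 mM resazurin, final amounts; schedule: 16 min enzyme reaction, ambient temperature; technique: fluorescence of resorufin, 544 nm excitation, 590 nm emission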
Starred values were filed as active, the others as inactive; . = not tested or not shown.

SMILES	PMI act satM6P	PMI act	WT yeast gro inh	L major viab	Diaphorase act
Cc1ccccc1C(=O)NC(=S)Nc1ccc(Cc2ccncc2)cc1	1	0.9	-24.5	53.1*	1
Cc1cccc(-n2ncc3c(NCc4cccs4)ncnc32)c1	0.9	0.8	10.7	96.7*	0.8
COCCOC(=O)C(C#N)c1nc2ccccc2nc1N1CCN(Cc2ccccc2)CC1 (stereo not drawn)	1	0.9	-1.1	17.2	0.9
CSC1=C(C#N)C(c2ccccc2)C(C(C)=O)=C(C)N1 (stereo not drawn)	1	1	-5.2	6.9	0.9
CCCCNC(=S)Nc1ccc(Oc2ccccc2)cc1	0.9	1	65.1*	21.5	1
CCn1c(SCC(=O)N2c3ccccc3CCc3ccccc32)nc2c1c(=O)n(C)c(=O)n2C	.	.	.	59.9*	.
Cc1ccc(CNC(=O)C2CN(S(C)(=O)=O)c3cc(Cl)ccc3O2)cc1 (stereo not drawn)	1	1	-0.3	0.7	0.9
O=C(O)CC(c1ccccc1)n1cccc1 (stereo not drawn)	2*	1.3	5.7	-5.4	0.9
O=[N+]([O-])c1cc2c(cc1/C=N/NS(=O)(=O)c1ccc(Br)cc1)OCO2	1.3	1.6	-21.2	-4.2	0.7
CCOC(=O)C1=C(C)NC(C)=C(C(=O)OCC)C1c1ccc(OC)cc1	0.8	0.8	19.1	65.5*	0.8
Cc1c(N2C(=O)c3ccc(Br)cc3C2=O)c(=O)n(-c2ccccc2)n1C	1	1.1	5.6	-5.0	1
Cc1cccc(-n2ncc3c(NCc4ccccc4)ncnc32)c1	0.8	0.8	9.5	-4.8	0.8
CN(C)c1ccc([C@@H]2[C@@H]([N+](=O)[O-])[C@H]3C=Cc4ccccc4N3[C@H]2C(=O)c2ccc(Cl)cc2)cc1	1.1	0.9	3.1	16.3	1
CCN(CC)CCCNC(=O)CSc1nc2c(c(C(F)(F)F)n1)CCc1ccccc1-2	1	1	-6.0	59.8*	0.9
Cc1ccc(OCCOc2cccc3ccc(C)nc23)c([N+](=O)[O-])c1	0.4	0.8	-5.8	3.0	0.9
COc1ccc(C(=O)/C=C/c2ccc(OC)c(Cn3nnc4ccccc43)c2)cc1	0.9	0.8	5.0	85.2*	0.8
CC(=O)c1c(C)n(C)c2ccc(OC(=O)c3ccc([N+](=O)[O-])cc3)cc12	0.9	0.9	-4.8	-4.4	0.9
CC(C(=O)Nc1nc2ccccc2s1)n1cc([N+](=O)[O-])cn1 (stereo not drawn)	0.9	0.9	10.1	3.7	0.8
CCOC(=O)c1sc(NC(=O)CSc2n[nH]c(-c3ccccc3)n2)c(C#N)c1C	0.8	0.5	77.4*	-5.4	0.7
CCOC(=O)C1(Cc2ccc(Cl)cc2)CCN(Cc2nccn2CC)CC1	1	0.9	28.3	79.2*	0.9
COC(=O)C(C)(C)ONC(=O)Nc1ccccc1Br	0.9	1	-11.0	69.0*	0.9
CCn1c(CNc2cccc(C(F)(F)F)c2)n[nH]c1=S	1	1	9.0	-4.5	1
O=C(/C=C/c1cccs1)NC(=S)Nc1ccccc1	0.9	0.9	12.5	-2.8	0.8
COCCNC(=S)N(CCc1c(C)[nH]c2ccccc12)Cc1ccco1	1	0.9	7.8	11.0	0.7
N#CC1=C(N)NC(SCc2ccc(Cl)cc2)=C(C#N)C12CCCCC2	0.8	0.7	10.9	99.3*	0.7
O=C(c1cccc(COc2ccc(Cl)cc2Cl)c1)N1CCN(c2ccccn2)CC1	0.8	0.8	77.1*	-2.4	0.8
CCN1CCN(C(=O)c2ccc(COc3ccc(Cl)cc3)o2)CC1	1.1	1	14.0	83.6*	0.9
COc1ccc(CC(=O)N2CCOCC2)cc1OC	1	1	86.5*	8.4	1
CCCCOC(=O)C(C#N)c1nc2ccccc2nc1N1CCN(Cc2ccc3c(c2)OCO3)CC1 (stereo not drawn)	0.6	0.9	36.7	69.2*	0.8
NC(=O)COC(=O)CC1CC2CCC1C2 (stereo not drawn)	1	1.1	8.9	6.8	1.1

Bioassay records: PubChem BioAssay, several laboratories
